{"source": "paper PMC3608738", "about": "(Antiviral research, 2012)", "key": {"WNV (NY99)": {"tested_on": "WNV (NY99)", "assay": "Viral titer reduction assay", "assay_type": "cell-based, West Nile virus", "conditions": "A549 cells, WNV MOI 0.1, 42 h", "how_it_was_run": "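About 2 × 10^5 A549 cells per well are treated 24-30 h after seeding, in triplicate. Test compound, made at 2X in medium with 2% DMSO, is added, followed immediately by WNV NY99 at MOI 0.1 PFU/cell. After 42 h at 37°C, culture fluid is titred by plaque assay on confluent Vero monolayers under a 0.6% agar overlay with a neutral red second overlay. EC50 comes from nonlinear regression of the dose–response curve.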"}, "WNV MTase [1]": {"molecular_target": "T1, WNV MTase (West Nile virus, UniProt Q9Q6P4)", "T1 sequence (Q9Q6P4 2529-2794)": "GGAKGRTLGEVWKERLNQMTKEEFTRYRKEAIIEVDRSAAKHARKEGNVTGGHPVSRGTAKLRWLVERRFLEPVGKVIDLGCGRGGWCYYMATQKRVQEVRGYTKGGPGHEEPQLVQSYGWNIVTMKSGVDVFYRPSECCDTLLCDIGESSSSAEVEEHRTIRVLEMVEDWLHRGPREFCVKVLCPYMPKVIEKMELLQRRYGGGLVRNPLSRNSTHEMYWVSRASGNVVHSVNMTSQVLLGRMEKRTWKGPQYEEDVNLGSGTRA", "assay": "In vitro 2'-O methylation inhibition assay", "assay_type": "biochemical", "how_it_was_run": "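2'-O methylation is followed as conversion of m7G*pppA-RNA to m7G*pppAm-RNA. Each reaction contains 1.5 μM WNV MTase, 80 μM SAM, 0.36 μM m7G*pppA-RNA substrate and a range of test compound concentrations. Products are digested with nuclease P1, and the caps are separated by TLC and quantified by PhosphorImager. Activity is taken from m7G*pppA versus m7G*pppAm, with no-compound activity set at 100%. IC50 comes from a dose–response fit; Ki comes from Cheng-Prusoff.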"}, "WNV MTase [2]": {"molecular_target": "T1, WNV MTase", "assay": "In vitro N7 methylation inhibition assay", "assay_type": "biochemical"}, "hRNMTase": {"molecular_target": "hRNMTase (Homo sapiens, UniProt O43148)", "sequence (O43148 whole entry)": "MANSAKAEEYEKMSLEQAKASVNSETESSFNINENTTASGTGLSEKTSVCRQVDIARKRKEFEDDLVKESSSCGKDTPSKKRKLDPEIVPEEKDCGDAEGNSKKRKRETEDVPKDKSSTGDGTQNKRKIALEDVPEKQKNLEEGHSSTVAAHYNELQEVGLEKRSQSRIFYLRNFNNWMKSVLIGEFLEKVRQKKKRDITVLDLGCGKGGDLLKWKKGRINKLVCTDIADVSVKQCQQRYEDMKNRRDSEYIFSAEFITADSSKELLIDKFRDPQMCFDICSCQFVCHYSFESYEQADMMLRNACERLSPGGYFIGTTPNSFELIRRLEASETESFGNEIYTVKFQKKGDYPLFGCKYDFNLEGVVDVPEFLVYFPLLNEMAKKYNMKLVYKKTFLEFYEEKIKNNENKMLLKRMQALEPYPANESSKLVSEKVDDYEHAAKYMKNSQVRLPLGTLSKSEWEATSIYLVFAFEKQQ", "assay": "[3H]SAM competition binding assay"}, "[3]": {"molecular_target": "human guanine N-7 RNA MTase (hRNMTase) (Homo sapiens, UniProt O43148)", "sequence (O43148 whole entry)": "as above", "assay": "Inhibition of human RNA MTase", "assay_type": "biochemical"}, "WNV MTase [4]": {"molecular_target": "T1, WNV MTase", "assay": "[3H]SAM competition binding assay", "conditions": "positive control, dose response", "how_it_was_run": "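For G-25 filtration SAM competition, 0.6 μM WNV MTase is mixed with [methyl-3H]-SAM (about 14.1 nM final) and a 3-fold dilution series of test compound starting at 60 μM. Mixtures stand 2 h at room temperature and are spun through G-25 mini-columns. The eluted MTase-bound 3H is quantified by scintillation counting. Points are run in duplicate.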"}}}
{"smiles": "CCOC(=O)[C@@](C)(O)[C@@H]1C[C@@H](CO[Si](c2ccccc2)(c2ccccc2)C(C)(C)C)O[C@H]1n1cc(F)c(=O)[nH]c1=O", "note": "[GRL-003]", "values": [{"measurement": "Concentration giving one logarithmic order of reduction in the WNV replication", "setting": "WNV (NY99)", "value": 50, "unit": "μM"}, {"measurement": "Hill coef. (2'-O)", "setting": "WNV MTase [1]; dose-response curve of 2'-O MTase inhibition", "value": 2.8}, {"measurement": "Fold lower Ki than GRL-001 (2'-O inhibition)", "setting": "WNV MTase [1]; relative to GRL-001", "value": 12, "unit": "fold"}, {"measurement": "Inhibition of N-7 MTase activity (in words)", "setting": "WNV MTase [2]", "value": "only moderately inhibited"}, {"measurement": "Hill coef. (N-7)", "setting": "WNV MTase [2]; dose-response curve of N-7 MTase inhibition", "value": 0.9}, {"measurement": "Fold lower Ki than GRL-001 (N-7 inhibition)", "setting": "WNV MTase [2]; relative to GRL-001", "value": 5, "unit": "fold"}, {"measurement": "Inhibition of [3H]SAM binding to hRNMTase (in words)", "setting": "hRNMTase; 300 μM compound", "value": "did not inhibit"}, {"measurement": "Inhibition of hRNMTase activity (in words)", "setting": "[3]; even at 300 μM compound concentration", "value": "did not inhibit"}]}
{"smiles": "Nc1ncnc2c1ncn2[C@@H]1O[C@H](C[C@@H](N)CC[C@H](N)C(=O)O)[C@@H](O)[C@H]1O", "note": "[SIN, Sinefungin, reference compound]", "values": [{"measurement": "Inhibition of 3H-labeled SAM-MTase complex formation (in words)", "setting": "WNV MTase [4]", "value": "very efficiently in a dose-dependent manner"}, {"measurement": "Inhibition of [3H]SAM binding to hRNMTase (in words)", "setting": "hRNMTase; control, dose response", "value": "decreased the SAM binding very efficiently"}, {"measurement": "IC50", "setting": "[3]", "value": "~41.2", "unit": "µM"}]}
